Test results from article PMC8733272 (iScience, 2021).
Numbering of substitutions follows the chain as printed.

Legend:
[1] = biological target: T1, WT-Parkin (Homo sapiens, UniProt O60260); test: Parkin catalytic poly-auto-Ub TR-FRET assay; type: biochemical; conditions: for activity in TR-FRET autoubiquitination assay: WT-Parkin with pUb
T1 sequence (O60260 1-465): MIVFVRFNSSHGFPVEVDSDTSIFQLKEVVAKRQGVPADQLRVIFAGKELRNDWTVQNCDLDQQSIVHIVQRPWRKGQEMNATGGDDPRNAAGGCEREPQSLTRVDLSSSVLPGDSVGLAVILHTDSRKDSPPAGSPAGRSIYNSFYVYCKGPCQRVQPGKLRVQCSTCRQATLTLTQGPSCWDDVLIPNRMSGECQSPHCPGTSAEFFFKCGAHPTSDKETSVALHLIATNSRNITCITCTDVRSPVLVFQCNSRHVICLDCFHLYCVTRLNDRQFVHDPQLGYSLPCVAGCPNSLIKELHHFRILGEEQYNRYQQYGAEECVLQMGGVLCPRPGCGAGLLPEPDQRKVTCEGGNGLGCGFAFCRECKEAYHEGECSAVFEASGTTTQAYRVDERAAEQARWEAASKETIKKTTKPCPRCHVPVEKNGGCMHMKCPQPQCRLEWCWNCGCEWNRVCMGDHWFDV

[2] = biological target: N-terminally tagged W403A-Parkin (UniProt O60260)
[3] = tested on: SH-SY5Y cells expressing the MitoQC construct; test: MitoQC mitophagy assay; type: cell-based; conditions: 1 h pre-incubation, Antimycin + Oligomycin
In short: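 SH-SY5Y cells carrying MitoQC were seeded at 1.6×10^4 cells/well on attachment factor and recovered 72 h. Cells were pre-treated 1 h with test compound, then given 5 μM Antimycin + 10 μM Oligomycin or DMSO for 8 h unless stated otherwise. Fixed in 2% PFA on ice 30 min, DAPI-stained, and imaged at 64x (25 fields, 4 replicate wells). mCherry puncta (mitolysosomes) were counted.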

[4] = biological target: T2, WT-Parkin (substrate His-Miro1 186-591) (Homo sapiens, UniProt O60260); test: Miro1 ubiquitination assay by Western blot; type: biochemical; conditions: His-Miro1 (186-591) substrate
T2 sequence (O60260 1-465): T1 sequence (O60260 1-465)
In short: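 Run as the TR-FRET reaction with untagged WT-Parkin. Test compound was pre-incubated 30 min with E1, E2, Parkin and His-Miro1 186-591 (250 nM final); the 2X mix held 40 nM E1, 800 nM E2 and 100 nM Parkin. After 20 min the reaction was stopped in SDS sample buffer, then run on 4–12% bis-tris SDS-PAGE, PVDF transfer and IR-dye secondary imaging.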

[5] = biological target: Human MDR1 efflux transporter (MDCK-MDR1 cells) (Homo sapiens, UniProt P08183); test: MDCK-MDR1 bidirectional permeability / efflux; type: in vitro ADME; conditions: average of inward and outward permeability
Sequence of Human MDR1 efflux transporter (MDCK-MDR1 cells) (P08183 whole entry): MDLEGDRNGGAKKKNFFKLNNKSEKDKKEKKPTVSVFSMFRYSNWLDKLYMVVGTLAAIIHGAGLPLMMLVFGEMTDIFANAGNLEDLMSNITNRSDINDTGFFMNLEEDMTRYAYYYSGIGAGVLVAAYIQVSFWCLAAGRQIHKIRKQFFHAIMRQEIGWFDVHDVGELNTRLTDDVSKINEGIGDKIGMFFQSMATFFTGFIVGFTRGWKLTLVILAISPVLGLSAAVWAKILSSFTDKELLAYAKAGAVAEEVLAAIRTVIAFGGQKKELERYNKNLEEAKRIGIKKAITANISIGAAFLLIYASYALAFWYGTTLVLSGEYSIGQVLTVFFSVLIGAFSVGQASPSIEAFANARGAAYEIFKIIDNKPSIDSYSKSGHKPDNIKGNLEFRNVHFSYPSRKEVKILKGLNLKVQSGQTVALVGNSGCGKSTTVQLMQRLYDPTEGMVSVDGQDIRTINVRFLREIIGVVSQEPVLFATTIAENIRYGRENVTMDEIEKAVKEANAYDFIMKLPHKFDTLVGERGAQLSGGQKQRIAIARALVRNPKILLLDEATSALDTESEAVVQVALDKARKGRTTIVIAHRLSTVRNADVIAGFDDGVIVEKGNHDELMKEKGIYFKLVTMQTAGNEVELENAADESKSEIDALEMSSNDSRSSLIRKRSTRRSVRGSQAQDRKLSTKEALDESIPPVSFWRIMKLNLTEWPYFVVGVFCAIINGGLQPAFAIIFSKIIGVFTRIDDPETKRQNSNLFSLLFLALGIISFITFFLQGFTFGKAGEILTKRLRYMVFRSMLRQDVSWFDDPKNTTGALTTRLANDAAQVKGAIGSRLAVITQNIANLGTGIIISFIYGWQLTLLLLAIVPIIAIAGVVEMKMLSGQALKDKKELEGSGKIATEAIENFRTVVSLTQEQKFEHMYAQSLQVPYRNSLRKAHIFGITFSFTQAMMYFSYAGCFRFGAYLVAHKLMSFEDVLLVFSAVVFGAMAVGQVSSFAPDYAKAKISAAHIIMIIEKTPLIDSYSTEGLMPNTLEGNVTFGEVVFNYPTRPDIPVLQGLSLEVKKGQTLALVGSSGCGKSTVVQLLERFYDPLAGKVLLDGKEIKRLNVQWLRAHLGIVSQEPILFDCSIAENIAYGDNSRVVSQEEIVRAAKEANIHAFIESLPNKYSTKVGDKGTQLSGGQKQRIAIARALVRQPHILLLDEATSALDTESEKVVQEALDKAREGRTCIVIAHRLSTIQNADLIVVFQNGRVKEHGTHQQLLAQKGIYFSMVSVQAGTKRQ
In short: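 MDCK-MDR1 cells were seeded at 0.28×10^6 cells/mL on the apical side of transwell inserts and grown 7 days, with two media changes. Monolayers were rinsed in HBSS/1% HEPES pH 7.4. 1 μM test compound was added to the donor side (A>B and B>A); receivers held buffer with 1% BSA. Plates were shaken 2 h at 37°C. Donor was sampled at 0 and 120 min, receiver at 2 h, and quenched with acetonitrile plus internal standard for LC-MS/MS. Post-assay TEER had to exceed 430 ohm∗cm2. Papp = (dQ/dt)(1/C0)(1/A); ER = Papp B>A / Papp A>B.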

[6] = biological target: T1, WT-Parkin; test: Parkin autoubiquitination by Western blot; type: biochemical; conditions: 5 min reaction at 37°C
In short: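 Untagged WT-Parkin was pre-incubated 30 min at 37°C with E1, E2 and test compound; the 2X mix held 40 nM E1, 800 nM E2 and 100 nM Parkin. Then 2X substrate mix was added (760 nM fluorescein-Ub, 50 μM ubiquitin, 10 μM pUb, 2 mM ATP) in HEPES pH 7.4 buffer with 1% DMSO, in 40 μL. Stopped after 5 min with SDS sample buffer; polyubiquitin smears were read by Western blot.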

[7] = biological target: T3, N-terminally tagged WT-Parkin (Homo sapiens, UniProt O60260); test: In vitro ubiquitin vinyl sulfone; type: biochemical; conditions: 3 μM pUb, 2 h, no E1, E2 or ATP
T3 sequence (O60260 1-465): T1 sequence (O60260 1-465)
In short: (§1)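 Tagged Parkin (WT or W403A), 2 μM, incubated with 10 μM Ub-VS and 3 μM pUb. Test compound at 0, 0.09, 0.27, 0.8, 2.5, 7.4, 22.2, 66.7 and 200 μM. Buffer: 50 mM HEPES, 150 mM NaCl, 1 mM TCEP, pH 8.0. Final DMSO 2% (v/v).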

[8] = biological target: T4, N-terminally tagged W403A-Parkin (Homo sapiens, UniProt O60260, W403A); test: In vitro ubiquitin vinyl sulfone; type: biochemical; conditions: 3 μM pUb, 1 h
T4 sequence (O60260 1-465 W403A): T1 sequence (O60260 1-465) with W403A
In short: as §1

Question: With `CC(C)[C@H]1Cn2ncc(-c3ccc(C(=O)N4CCCc5ccccc54)cc3)c2CN1C(=O)Cc1ccccc1` [BIO-1966560, (S)-1-(6-isopropyl-3-(4-(1,2,3,4-tetrahydroquinoline-1-carbonyl)phenyl)-6,7-dihydropyrazolo[1,5-a]pyrazin-5(4H)-yl)-2-phenylethan-1-one] as the compound, how does the “activity in TR-FRET autoubiquitination assay” value (from here on “activity”) [1] read?
Answer: The value was “inactive”.

Question: With “Phospho-ubiquitin (pUb): Human Recombinant pSer65-Ubiquitin (from UniProt P0CG48 1-76) (natural protein)” as the compound, how does the EC50 of pUb for Ub-VS charging of W403A-Parkin (gel shift), without BIO-2007817 [2] read?
Answer: The EC50 of pUb for Ub-VS charging of W403A-Parkin (gel shift), without BIO-2007817 was 5.4 μM.

Question: How did the “effect on mitophagy, MitoQC” value [3] turn out when `C[C@H](C(=O)N1Cc2c(-c3ccc(C(=O)N4CCCc5ccccc54)cc3)cnn2C[C@H]1C)c1ccccc1` [BIO-1967173, (S)-1-((R)-6-methyl-3-(4-(1,2,3,4-tetrahydroquinoline-1-carbonyl)phenyl)-6,7-dihydropyrazolo[1,5-a]pyrazin-5(4H)-yl)-2-phenylpropan-1-one] was run?
Answer: Its value is “no enhanced MitoQC activity”.

Question: Which “effect on mitophagy, MitoQC” value [3] does the source give for `CO[C@H](C(=O)N1Cc2c(-c3ccc(C(=O)N4CCCc5ccccc54)cc3)cnn2C[C@H]1C(C)C)c1ccccc1` (single isomer, unassigned) [BIO-2008550] here?
Answer: Its value is “no enhanced MitoQC activity”.

Question: How did the “activity” value [1] turn out when `C[C@@H]1Cn2ncc(-c3ccc(C(=O)N4CCCc5ccccc54)cc3)c2CN1C(=O)[C@H](C)c1ccccc1` [BIO-1967174, (R)-1-((R)-6-methyl-3-(4-(1,2,3,4-tetrahydroquinoline-1-carbonyl)phenyl)-6,7-dihydropyrazolo[1,5-a]pyrazin-5(4H)-yl)-2-phenylpropan-1-one] was run?
Answer: Its value is “weakly active”.

Question: What about the “Miro1 ubiquitination by Western blot” value [4] of the same compound?
Answer: The value was “enhance the rate of monoubiquitination of Miro1 substrate to a level comparable to that of W403A-Parkin”.

Question: Which “MDR1-MDCK avg (average of Papp AB/BA)” value [5] does the source give for `Cc1n[nH]c(CC(=O)N2Cc3c(-c4ccc(C(=O)N5CCCc6ccccc65)cc4)cnn3C[C@H]2C)n1` [BIO-1984542, (R)-2-(3-methyl-1H-1,2,4-triazol-5-yl)-1-(6-methyl-3-(4-(1,2,3,4-tetrahydroquinoline-1-carbonyl)phenyl)-6,7-dihydropyrazolo[1,5-a]pyrazin-5(4H)-yl)ethan-1-one] here?
Answer: Its value is 4.4 ×10⁻⁶ cm/s.

Question: And the “Parkin autoubiquitination by Western blot” value [6]?
Answer: Its value is “inactive”.

Question: And the “Ub-VS charging of WT-Parkin” value [7]?
Answer: Its value is “no significant activity”.

Question: And the “activity” value [1]?
Answer: The value was “inactive”.

Question: What about the “Miro1 ubiquitination by Western blot” value [4] of the same compound?
Answer: The value was “inactive”.

Question: Which “activity” value [1] does the source give for `C[C@H](C(=O)N1Cc2c(-c3ccc(C(=O)N4CCCc5ccccc54)cc3)cnn2C[C@@H]1C)c1ccccc1` [BIO-1968010, (S)-1-((S)-6-methyl-3-(4-(1,2,3,4-tetrahydroquinoline-1-carbonyl)phenyl)-6,7-dihydropyrazolo[1,5-a]pyrazin-5(4H)-yl)-2-phenylpropan-1-one] here?
Answer: The value was “inactive”.

Question: How did the EC50 ([1]; EC50 (μM), WT-Parkin, 5 μM pUb, averaged technical replicates n = 2) turn out when `CO[C@H](C(=O)N1Cc2c(-c3ccc(C(=O)N4CCCc5ccccc54)cn3)cnn2C[C@H]1C(C)C)c1cnn(C)c1` (single isomer, unassigned) [BIO-2007967] was run?
Answer: Its EC50 is < 0.2 µM.

Question: For `C[C@@H](C(=O)N1Cc2c(-c3ccc(C(=O)N4CCCc5ccccc54)cc3)cnn2C[C@@H]1C)c1ccccc1` [BIO-1968011, (R)-1-((S)-6-methyl-3-(4-(1,2,3,4-tetrahydroquinoline-1-carbonyl)phenyl)-6,7-dihydropyrazolo[1,5-a]pyrazin-5(4H)-yl)-2-phenylpropan-1-one], which “activity” value [1] is on record?
Answer: Its value is “inactive”.

Question: What does the source list for `CO[C@@H](C(=O)N1Cc2c(-c3ccc(C(=O)N4CCCc5ccccc54)cc3)cnn2C[C@H]1C(C)C)c1cnn(C)c1` (single isomer, unassigned) [BIO-2007818]?
Answer: Parkin autoubiquitination by Western blot [6]: reduced ability to induce Parkin autoubiquitination; Ub-VS charging of WT-Parkin [7]: to a lesser extent; Miro1 ubiquitination by Western blot [4]: reduced ability; Ub-VS charging of W403A-Parkin [8]: to a lesser extent

Question: How did the “potency improvement (fold) over parent analog” value ([1]; from TR-FRET EC50) turn out when `CC(C)[C@@H]1Cn2ncc(-c3ccc(C(=O)N4CCCc5ccccc54)cc3)c2CN1C(=O)Cc1ccccc1` [BIO-1966561, (R)-1-(6-isopropyl-3-(4-(1,2,3,4-tetrahydroquinoline-1-carbonyl)phenyl)-6,7-dihydropyrazolo[1,5-a]pyrazin-5(4H)-yl)-2-phenylethan-1-one] was run?
Answer: The value was 5 fold.
